Screens from PubChem.
Rows were chosen to be rich in hits. Some 1.9% of all compounds tested hit in one or more screens of this group.
CHRM4 antagonist: human M4 muscarinic receptor antagonists, primary screen, CHO cells, Fluo-8 calcium fluorescence | CHO-hM4 cells, ACh EC80 | hit rate 0.73% among 360,000 | Muscarinic acetylcholine receptor M4 (Homo sapiens), P08173 | AID 624125, 2012 | inhibition, % at 3 µM;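 active means inhibition above its plate's cutoff, the mean inhibition of sample wells plus 3 SD, cut at about 27% in these data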;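 further: 0% = acetylcholine EC80 with DMSO and 100% = DMSO without agonist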
Target sequence (P08173 whole entry, looked up): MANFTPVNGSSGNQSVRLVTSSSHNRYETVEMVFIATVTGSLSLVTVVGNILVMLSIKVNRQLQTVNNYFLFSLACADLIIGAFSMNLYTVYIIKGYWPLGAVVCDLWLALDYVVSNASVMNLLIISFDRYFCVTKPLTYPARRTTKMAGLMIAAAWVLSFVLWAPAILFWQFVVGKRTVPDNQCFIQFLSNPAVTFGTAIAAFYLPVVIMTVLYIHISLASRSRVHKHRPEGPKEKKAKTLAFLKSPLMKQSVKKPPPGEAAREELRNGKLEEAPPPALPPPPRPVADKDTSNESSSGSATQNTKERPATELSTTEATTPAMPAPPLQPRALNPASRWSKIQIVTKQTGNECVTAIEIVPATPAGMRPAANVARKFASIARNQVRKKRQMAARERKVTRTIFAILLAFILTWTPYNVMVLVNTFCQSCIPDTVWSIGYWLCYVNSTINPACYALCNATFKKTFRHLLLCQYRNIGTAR
CHRM5 PAM: human M5 muscarinic receptor positive allosteric modulators, primary screen, CHO-K1 cells, Fluo-8 calcium fluorescence; hit rate 0.3% among 360,000; activation, % at 3 µM; CHO-K1 hM5, ACh EC20 PAM; 0% = ACh EC20, 100% = ACh EC100; Muscarinic acetylcholine receptor M5 (Homo sapiens), P08912;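 active means activation above the run cutoff, the mean activation of all test compounds plus 3 SD, cut at about 18% in these data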
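Probe or stimulus: acetylcholine, EC20 level; Assay system: human M5 receptor in CHO-K1 cells; Schedule: compound preincubation 140 s before EC20 acetylcholine addition; Technique: intracellular calcium via Fluo-8 fluorescence; Dosing: single-point, 3 µM nominal; Read-out basis: percent activation from peak-over-basal fluorescence ratio, scaled EC20-to-EC100 acetylcholine; Repeats: one well per compound, no replicates.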
M4 PAM: human M4 muscarinic receptor positive allosteric modulators, primary screen, CHO-K1 cells, Fluo-8 calcium fluorescence. Muscarinic acetylcholine receptor M4 (Homo sapiens), P08173. CHO-K1 hM4/Gqi5, ACh EC20; 0% = ACh EC20, 100% = maximal ACh. activation, % at 3 µM. hit rate 0.4% among 360,000. AID 624126, 2012;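 active means activation above its plate's cutoff, the mean activation of sample wells plus 3 SD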
CHRM4 agonist: human M4 muscarinic receptor agonists, primary screen, CHO-K1 cells, Fluo-8 calcium fluorescence. Muscarinic acetylcholine receptor M4 (Homo sapiens), P08173. CHO-K1 hM4/Gqi5; vehicle 0%, full acetylcholine response 100%. activation, % at 3 µM. hit rate 0.14% among 360,000;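 active means activation above the run mean over all test wells plus 3 SD, cut at about 32% in these data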;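 further: peak over basal fluorescence ratio per well then scaled between controls; 0% = DMSO wells and 100% = acetylcholine at EC100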
CHRM5 agonist: human M5 muscarinic receptor agonists, primary screen, CHO-K1 cells, Fluo-8 calcium fluorescence; Muscarinic acetylcholine receptor M5 (Homo sapiens), P08912; CHO-K1 hM5 cells; 0% DMSO wells, 100% maximal acetylcholine response; activation, % at 3 µM; hit rate 0.19% among 360,000; AID 624037, 2012;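 active means activation above the run's mean over test compounds plus 3 SD, cut at about 23% in these data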;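 further: signal is peak over basal fluorescence ratio across the kinetic read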
M5 antag: human M5 muscarinic receptor antagonists, primary screen, CHO cells, Fluo-8 calcium fluorescence; AID 624040, 2012; hit rate 0.59% among 360,000; CHO-hM5 cells, ACh EC80; inhibition, % at 3 µM; Muscarinic acetylcholine receptor M5 (Homo sapiens), P08912;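 active means inhibition above a per-plate cutoff, the mean of that plate's test compounds plus 3 SD, cut at about 27% in these data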;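 further: 0% = acetylcholine EC80 with DMSO and 100% = DMSO without agonist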
* marks the source's active call; other numbers are inactive results.

SMILES	CHRM4 antagonist	CHRM5 PAM	M4 PAM	CHRM4 agonist	CHRM5 agonist	M5 antag
CN1[C@@H]2CC[C@H]1CC(OC1c3ccccc3CCc3ccccc31)C2 (some centres not stated)	100*	-19	-19	6	-1	99*
c1ccc(C(c2ccccc2)c2ccncc2)cc1	42*	-38	-16	5	-11	37*
CC(C)NC(=O)Cn1cc(C(=O)c2ccccc2F)c2ccccc21	1	4	27*	1	4	-10
CCOC(=O)[C@]12Cc3cc(Cl)ccc3[C@H]1N(C1CCCCC1)C(=O)c1cc(OC)ccc12	77*	6	-9	1	51*	18
c1ccc(CNC2CN3CCC2CC3)cc1 (configuration not stated)	9	-33	-8	1	-9	16
Cc1nn(Cc2ccccc2Cl)c(Cl)c1C(=O)O	-14	-12	6	0	-5	10
Cc1cc(OCC(=O)N2CCC(C(=O)O)(c3ccccc3)CC2)c2c(C)c(C)c(=O)oc2c1	76*	-2	-16	0	2	2
O=C(CCCN1CCC2(CC1)C(=O)NCN2c1ccccc1)c1ccc(F)cc1	99*	-21	-20	135*	81*	96*
O=c1[nH]c(=O)n(C2CCCCC2)c(O)c1/C=C/C=Nc1ccccc1	9	-8	-23	16	28*	14
O=C(Nc1cccnc1)c1c(O)c2c(n(Cc3ccccc3)c1=O)CCCC2	1	1	0	0	-3	-5
CCCC[N+]1(C)[C@@H]2CC(OC(=O)[C@H](CO)c3ccccc3)C[C@H]1[C@@H]1O[C@@H]12 (some centres not stated)	92*	-18	-19	0	-2	72*
COc1cccc(-n2c(C)nc3ccccc3c2=O)c1	-7	-5	27*	0	0	-3
OC(CN1CCCCC1)c1c[nH]c2ccccc12 (configuration not stated)	86*	-14	-18	0	-5	25
C=C1N2CCC(CC2)C1(O)c1ccc(C)c(C)c1 (configuration not stated)	5	-55	-7	1	-13	33*
Cc1cc(C)c(NC2=NCCS2)cc1C	-3	-1	-1	1	-9	16
CCC(CC)C1C(C#N)=C(N)Oc2c1c(=O)oc1ccccc21 (configuration not stated)	-2	-2	0	11	3	2
COc1cc(C2c3cc4c(cc3CC3COC(=O)C32)OCO4)cc(OC)c1OC (configuration not stated)	-9	6	3	1	-1	1
O=C1NC(=O)C(=Cc2ccc(-c3ccc(F)cc3O)o2)C(=O)N1	-6	5	26*	12	25*	16
Cc1cccc(-n2c(=S)[nH]c3ccccc3c2=O)n1	2	1	0	0	0	17
C=C(C)[C@@H]1C2C(=O)O[C@H]1[C@H]1OC(=O)[C@@]34OC3C[C@]2(O)[C@@]14C (some centres not stated)	2	-7	-5	0	-1	-2
Cc1nn(CC(=O)N2CCC3(CC2)OCCO3)c(=O)c2cc3ccccc3n12	2	1	-2	2	1	18
O=C1CN=C(c2ccccc2)c2c(sc3c2CCCC3)N1	4	0	-8	-1	0	4
CCN(CC)CCCOC(=O)C(OC(C)C)(c1ccccc1)c1ccccc1	83*	-22	-16	6	-4	98*
O=C(c1ccc(Cl)cc1)C1CCCN(C2CCSCC2)C1 (configuration not stated)	37*	-17	-19	2	-10	27*
C[N+]1(C)[C@@H]2CC[C@H]1CC(OC(=O)[C@@H](CO)c1ccccc1)C2 (some centres not stated)	99*	-22	-18	0	-10	99*
SMILES	CHRM4 antagonist	CHRM5 PAM	M4 PAM	CHRM4 agonist	CHRM5 agonist	M5 antag
CC(=NNC(=S)N1CC2CCC(CC2)C1)c1nccs1	8	-11	-1	0	-6	26
O=P(Oc1ccccc1)(N1CCOCC1)N1CCOCC1	-11	-4	15*	1	3	10
C[N+]1(C)C2CCC1CC(OC(=O)c1c[nH]c3ccccc13)C2 (configuration not stated)	-5	-7	0	0	-1	0
CC(C)(C)N1Cc2ccccc2C1=N	-5	31*	-2	1	-13	-4
CCN1CCN(Cc2cc(Br)cc(OC)c2O)CC1	39*	-19	-26	2	-13	2
CCOC(=O)[C@]12Cc3cc(C)ccc3[C@H]1N(C1CCCCC1)C(=O)c1ccccc12	20	9	-3	3	27*	6
Cc1cc(C)nc(N2Cc3ccccc3C2=N)n1	1	4	-4	0	-9	4
COc1cc(OC)c([C@H]2C=C(C)[C@H]3C[C@@H]2C3(C)C)c(OC)c1	4	2	-2	1	-1	7
COC(=O)C1=C(c2cccc(C#N)c2)C[C@@H]2CC[C@H]1N2C(=O)NC1CC1	7	5	4	1	4	-3
C[Se]C[C@@H](N)C(=O)O	10	-2	-6	1	0	3
Cc1ccccc1CN1Cc2cnnn2-c2ccccc2C1C#N (configuration not stated)	-1	2	-4	3	0	11
O=[N+]([O-])/C=C/c1c(Cl)cccc1Cl	18	-24	-9	16	-3	29*
COC(=O)C1=C(c2ccc(-c3ccccc3)c(F)c2)C[C@@H]2CC[C@H]1N2C(=O)NCCOc1ccccc1	4	-7	-1	4	-5	12
C[n+]1c(-c2ccccc2)c2cc(N)ccc2c2ccc(N)cc21	16	-14	-10	11	3	14
COc1ccc(OCC#CCN2CCC(C)CC2)cc1	8	-7	-10	0	-10	13
CCCNC(=O)N1[C@H]2CC[C@@H]1C(C(=O)OC)=C(c1ccc(OC(F)(F)F)cc1)C2	-8	-2	6	5	1	13
O=C(c1cccs1)c1cn(Cc2ccccc2Cl)c2ccccc12	-1	21*	22	-1	-2	-7
